Assay results from different studies.
Cell line: HepG2
Observed: cell growth or viability

Clc1ccc(-c2nc3ccccc3n2Cc2ccccc2)cc1  IC50 (MTT): 47.2 µM
CCn1cc(-c2nc(C)no2)c(=O)c2cc(F)c(N3CCOCC3)cc21  EC50 (ATP luminescence; 48 h): > 40 µM
COc1cccc(NC(=O)CN2C(=O)/C(=C/c3cccs3)SC2=S)c1  inhibition (MTT; 10 µM): 12.2%
O=C(N/N=C/c1cccn1CCN1CCCCC1)Nc1cc2c(Nc3ccc(F)c(Cl)c3)ncnc2cc1O[C@H]1CCOC1  IC50 (MTT; 72 h): 0.59 µM
CCn1cc(-c2nc(C)no2)c(=O)c2cc(F)c(N3CCCCC3)cc21  EC50 (ATP luminescence; 48 h): > 40 µM
CCOC(=O)c1ccc(N2C(N)=C(C#N)C3(C(=O)Nc4ccccc43)C(C#N)=C2O)cc1 (centres unmarked)  viability (MTT; 50 µM; 24 h): 17.9%
Cc1ccc2nc(-c3ccc(Cl)cc3)n(Cc3ccccc3Cl)c2c1  IC50 (MTT): 47.9 µM
Cc1cc(=O)oc2ccc(-c3cc(-c4cccc(Cl)c4)nc(N)n3)c(O)c12  inhibition (MTT; 32 µg/mL; 72 h): 19%
COc1ccc(-c2nc3ccccc3[nH]2)cc1O  IC50 (MTT; 48 h): 64.2 µM
CCn1cc(-c2nc(C)no2)c(=O)c2cc(F)c(N3CCC4(CC3)CC4)cc21  EC50 (ATP luminescence; 48 h): > 40 µM
O=C(CN1C(=O)/C(=C/c2ccccc2Cl)SC1=S)Nc1ccccc1  inhibition (MTT; 10 µM): 11%
Cc1ccc(-c2cc(-c3ccc4oc(=O)cc(C)c4c3O)nc(N)n2)cc1  inhibition (MTT; 32 µg/mL; 72 h): 0%
COc1ccc(C=NNC(=O)c2sc(Nc3ccccc3)c(C(=O)Nc3ccc(OC)cc3)c2NC(C)=O)cc1  viability (SRB; 0.1 µM; 48 h): 76.5%
Cc1cc(=O)oc2ccc(-c3cc(-c4ccc(Cl)cc4)nc(N)n3)c(O)c12  inhibition (MTT; 8 µg/mL; 72 h): 39%
Cc1ccc2nc(-c3cccc([N+](=O)[O-])c3)[nH]c2c1  IC50 (MTT; 48 h): 71.4 µM
COc1ccc(-c2cc(-c3ccc4oc(=O)cc(C)c4c3O)nc(N)n2)cc1  inhibition (MTT; 128 µg/mL; 72 h): 40%
CSc1ccc(-c2nc3ccc(C)cc3[nH]2)cc1  IC50 (MTT; 48 h): > 100 µM
COc1ccc(NC(=O)c2c(Nc3ccccc3)sc(C#N)c2NC(=O)CNc2ccccc2)cc1  viability (SRB; 10 nM; 48 h): 90.3%
Cc1ccc2nc(-c3c4ccccc4cc4ccccc34)[nH]c2c1  IC50 (MTT; 48 h): 21.4 µM
Cc1cc(Nc2ccc(C(=O)N/N=C/c3ccccc3)cc2)c2cccc(O)c2n1  inhibition (MTT; 20 µM): 48.9%
CCOC(=O)c1ccc(NC(=O)C2=C3C(=Nc4ccccc43)NC2=O)cc1  viability (MTT; 50 µM; 24 h): 42.7%
O=C(CN1C(=O)/C(=C/c2ccccc2F)SC1=S)Nc1ccccc1  inhibition (MTT; 10 µM): 7.65%
Cc1cc(=O)oc2ccc(-c3cc(-c4ccccc4)nc(N)n3)c(O)c12  inhibition (MTT; 2 µg/mL; 72 h): 0%
COc1cccc(-c2nc3ccc(C)cc3[nH]2)c1  IC50 (MTT; 48 h): 26.9 µM
CCOC(=O)c1ccc(-n2c(-c3ccc(C)cc3)cc(-c3ccc(O)cc3)c(C#N)c2=O)cc1  viability (MTT; 3.125 µM; 24 h): 88%
O=C(CN1C(=O)/C(=C/c2ccccc2)SC1=S)Nc1ccccc1  inhibition (MTT; 10 µM): 31.3%
COc1ccc(NC(=O)c2c(Nc3ccccc3)sc(C(=O)NN=Cc3ccc(Cl)cc3)c2NC(C)=O)cc1  viability (SRB; 10 nM; 48 h): 95.2%
Cc1ccc2nc(-c3ccccc3Cl)[nH]c2c1  IC50 (MTT; 48 h): 95.6 µM
CCOC(=O)c1ccc(-n2c(C)cc(C)c(C#N)c2=O)cc1  viability (MTT; 100 µM; 24 h): 36.4%
COc1cc2ncnc(Nc3ccc(F)c(Cl)c3)c2cc1NC(=O)N/N=C/c1cccn1CCN(C)C  IC50 (MTT; 72 h): 0.11 µM
COc1ccc(NC(=O)c2c(Nc3ccccc3)sc(C#N)c2NC(=O)CNc2ccc(OC)c(OC)c2)cc1  viability (SRB; 1 nM; 48 h): 100%
Cc1cc(Nc2ccc(C(=O)N/N=C/c3nc4ccccc4[nH]3)cc2)c2cccc(O)c2n1  inhibition (MTT; 20 µM): 46.4%
O=C(CN1C(=O)/C(=C/c2ccncc2)SC1=S)Nc1ccccc1  inhibition (MTT; 10 µM): 11.8%
COc1ccc(NC(=O)c2c(Nc3ccccc3)sc(C(=O)NN=Cc3ccccc3)c2NC(C)=O)cc1  viability (SRB; 1 µM; 48 h): 72%
CC(=O)Nc1cccc(-n2c(=O)n(C3CC3)c(=O)c3c(Nc4ccc(I)cc4F)n(C)c(=O)c(C)c32)c1  viability (resazurin; 1.56 nM; 72 h): 96.4%
CCOC(=O)c1ccc(-n2c(N)c(C#N)c(CC#N)c(C#N)c2=O)cc1  viability (MTT; 25 µM; 24 h): 50.9%
COc1ccc(NC(=O)c2c(Nc3ccccc3)sc(C(=O)NN=Cc3cc(OC)c(OC)c(OC)c3)c2NC(C)=O)cc1  viability (SRB; 100 µM; 48 h): 33.9%
CCCC1CCN(c2cc3c(cc2F)c(=O)c(C(=O)OCC)cn3CC)CC1  EC50 (ATP luminescence; 48 h): > 40 µM
Cc1cc(=O)oc2ccc(-c3cc(-c4cccs4)nc(N)n3)c(O)c12  inhibition (MTT; 128 µg/mL; 72 h): 36%
C[C@H]1[C@@H](CC(=O)NCC(=O)N[C@@H](CC(=O)NC(C)(C)C)C(=O)NCCNC(=O)c2cc(-c3ccccc3F)ccc2F)O[C@@H]2O[C@@]3(C)CC[C@H]4[C@H](C)CC[C@@H]1[C@@]24OO3  EC50 (ATP luminescence; 72 h): 5.8 µM
O=C(CN1C(=O)/C(=C/c2ccc(O)cc2)SC1=S)Nc1ccccc1  inhibition (MTT; 10 µM): 31.6%
CCn1cc(-c2nc(C)no2)c(=O)c2cc(F)c(N3CCC(C)(C)CC3)cc21  EC50 (ATP luminescence; 48 h): > 40 µM
COc1ccc(NC(=O)c2c(Nc3ccccc3)sc(C#N)c2NC(=O)CNc2ccc(Br)cc2)cc1  viability (SRB; 0.1 µM; 48 h): 70.4%
CCn1cc(-c2nnc(-c3cccnc3)o2)c(=O)c2cc(F)c(N3CCC(C)CC3)cc21  EC50 (ATP luminescence; 48 h): > 40 µM
COc1ccc(NC(=O)c2c(Nc3ccccc3)sc(C#N)c2NC(=O)CNc2ccccc2[N+](=O)[O-])cc1  viability (SRB; 100 µM; 48 h): 89.7%
CCOC(=O)c1ccc(-n2c(C)cc(/C=C/c3ccc(OC)cc3)c(C#N)c2=O)cc1  viability (MTT; 3.125 µM; 24 h): 100%
Cc1ccc(/C=N/NC(=O)c2ccc(Nc3cc(C)nc4c(O)cccc34)cc2)cc1  inhibition (MTT; 20 µM): 41.3%
